In PMC5092235 (Journal of medicinal chemistry, 2016):
Each block holds one compound with its values, some of them ahead of it.

How the values were obtained:
[1] = Caco-2 membrane permeability studies; assay type: in vitro ADME; conditions: for cellular permeability: Caco-2 cells; for efflux ratio: human, Caco-2
[2] = test system: MLL-AF9 transformed murine bone marrow cells; assay: MTT cell viability assay in MLL-AF9 transformed murine bone marrow cells; assay type: cell-based; conditions: for SI, selectivity index: ratio of GI50 values measured in HM-2 cells (control cell line) and MLL-AF9 transformed cells; for GI50: read-out: GI50 MLL-AF9, MTT cell viability assay, 7 days of treatment
[3] = Pharmacokinetic studies in mice; assay type: in vivo, mouse; conditions: 24 h experiments (31: 8 h experiment); for Clobs: mice; for half-life: female, C57BL/6, mouse, plasma, T1/2, mice
[4] = test system: panel of kinases; assay: Kinase profiling; assay type: biochemical
[5] = test system: panel of GPCRs; assay: GPCR profiling
[6] = target: T1, menin (Homo sapiens, UniProt O00255); assay: Isothermal titration calorimetry, binding to menin
T1 sequence (O00255 1-610): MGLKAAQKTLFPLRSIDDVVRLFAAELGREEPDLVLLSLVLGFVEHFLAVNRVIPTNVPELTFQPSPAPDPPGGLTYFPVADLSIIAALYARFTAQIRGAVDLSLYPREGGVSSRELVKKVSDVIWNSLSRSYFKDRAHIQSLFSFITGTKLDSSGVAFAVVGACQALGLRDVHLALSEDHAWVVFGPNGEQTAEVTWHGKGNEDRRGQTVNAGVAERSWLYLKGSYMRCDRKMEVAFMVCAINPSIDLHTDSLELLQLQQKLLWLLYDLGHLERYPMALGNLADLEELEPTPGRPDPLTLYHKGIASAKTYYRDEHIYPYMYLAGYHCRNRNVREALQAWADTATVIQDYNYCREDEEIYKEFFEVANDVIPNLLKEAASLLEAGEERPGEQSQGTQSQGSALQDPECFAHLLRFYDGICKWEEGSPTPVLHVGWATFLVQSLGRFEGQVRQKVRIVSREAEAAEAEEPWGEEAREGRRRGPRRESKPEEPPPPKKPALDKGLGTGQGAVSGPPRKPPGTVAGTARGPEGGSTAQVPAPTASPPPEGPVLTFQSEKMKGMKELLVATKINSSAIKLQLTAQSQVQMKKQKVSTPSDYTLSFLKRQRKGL

[7] = test system: Hoxa9/Meis1 (HM-2) transformed murine bone marrow cells; assay: MTT cell viability assay in Hoxa9/Meis1; assay type: cell-based; conditions: up to 6 μM, 7 days
[8] = test system: HL-60 cells; assay: MTT cell viability assay in HL-60 control cell line; assay type: cell-based, human; conditions: up to 6 μM, 7 days
How it was run: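 MTT viability over 7 days at 37 °C. Cells were grown in RPMI-1640 with 10% FBS, penicillin/streptomycin and NEAA, then seeded at 2 × 10^5/mL (HL-60) or 1 × 10^5/mL (MV4;11, MOLM-13). They were treated with test compound or 0.25% DMSO. On day 4 the medium was changed, viable cells were reset to the starting density, and compound was resupplied. Absorbance was read at 570 nm in quadruplicate, with runs repeated 2–3 times; mean and SD are reported.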

[9] = test system: Hoxa9, Meis1 and Itgam expression in MLL-AF9 transformed BMCs; assay: qRT-PCR gene expression in MLL-AF9 transformed murine bone marrow cells; assay type: cell-based; conditions: 6 days of treatment
How it was run: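 MLL-AF9-transformed murine bone marrow cells were treated for 6 days, and expression was then quantified by qRT-PCR. Itgam was normalised to 18S rRNA, and Hoxa9 and Meis1 to β-actin, each relative to DMSO-treated cells. Values are mean ± SD, n = 2.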

[10] = test system: MV4;11 tumors; assay: MV4; assay type: in vivo, mouse; conditions: 45 mg/kg, once daily via ip, 2 weeks
[11] = Phase II metabolism, detection of glucuronidation in blood plasma; assay type: in vivo, mouse; conditions: blood plasma after iv administration, 15 mg/kg
How it was run: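 Test compound was given iv at 15 mg/kg to mice. Glucuronide was detected in blood plasma by LC–MS/MS in positive-ion MRM mode, following the same handling used for the pharmacokinetic study.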

cellular permeability [1]: poor cellular permeability
SMILES: N#Cc1cc2cc(CN3CCC(Nc4ncnc5sc(CC(F)(F)F)cc45)CC3)ccc2n1CC(O)CO (racemic) [3-(RS)]

efflux ratio [1]: > 20
SMILES: CO[C@@H](CO)Cn1c(C#N)cc2cc(CN3CCC(Nc4ncnc5sc(CC(F)(F)F)cc45)CC3)ccc21 [4-(R)]

Clobs ([3]; iv, 15 mg/kg): 38.1 mL/min/kg
SMILES: N#Cc1cc2cc(CN3CCC(Nc4ncnc5sc(CC(F)(F)F)cc45)CC3)ccc2[nH]1 [Compound 1, 5-((4-((6-(2,2,2-Trifluoroethyl)thieno[2,3-d]pyrimidin-4-yl)-amino)piperidin-1-yl)methyl)-1H-indole-2-carbonitrile]
SI, selectivity index [2]: < 6
off-target activity on a panel of kinases [4]: did not show substantial off-target activity
off-target activity on a panel of GPCRs [5]: did not show substantial off-target activity

cellular permeability [1]: poor cellular permeability
efflux ratio [1]: > 90
SMILES: N#Cc1cc2cc(CN3CCC(Nc4ncnc5sc(CC(F)(F)F)cc45)CC3)ccc2n1CC(N)=O [Compound 7, 2-(2-Cyano-5-((4-((6-(2,2,2-trifluoroethyl)thieno[2,3-d]-pyrimidin-4-yl)amino)piperidin-1-yl)methyl)-1H-indol-1-yl)-acetamide]

Clobs ([3]; iv, 15 mg/kg): 44.1 mL/min/kg
SMILES: Cc1c(CN2CCC(Nc3ncnc4sc(CC(F)(F)F)cc34)CC2)c(O)cc2[nH]c(C#N)cc12 [Compound 20, 6-Hydroxy-4-methyl-5-((4-((6-(2,2,2-trifluoroethyl)thieno-[2,3-d]pyrimidin-4-yl)amino)piperidin-1-yl)methyl)-1H-indole-2-carbonitrile]
GI50 [2]: < 200 nM
cellular permeability [1]: relatively high to moderate cellular permeability

Clobs ([3]; iv, 15 mg/kg): 26.6 mL/min/kg
SMILES: COc1cc2[nH]c(C#N)cc2c(C)c1CN1CCC(Nc2ncnc3sc(CC(F)(F)F)cc23)CC1 [Compound 21, 6-Methoxy-4-methyl-5-((4-((6-(2,2,2-trifluoroethyl)thieno-[2,3-d]pyrimidin-4-yl)amino)piperidin-1-yl)methyl)-1H-indole-2-carbonitrile]
GI50 [2]: 100 nM
cellular permeability [1]: relatively high to moderate cellular permeability

cellular permeability [1]: poor cellular permeability
SMILES: Cc1c(CN2CCC(Nc3ncnc4sc(CC(F)(F)F)cc34)CC2)ccc2c1cc(C#N)n2CC(N)=O [Compound 25, 2-(2-Cyano-4-methyl-5-((4-((6-(2,2,2-trifluoroethyl)thieno-[2,3-d]pyrimidin-4-yl)amino)piperidin-1-yl)methyl)-1H-indol-1-yl)acetamide]

ligand efficiency index (LE) [6]: 0.28
half-life ([3]; iv, 15 mg/kg, iv, 15 mg/kg): ~1.6 h
half-life ([3]; po, 30 mg/kg, po, 30 mg/kg): 1.6 h
Clobs ([3]; iv, 15 mg/kg): 14.0 mL/min/kg
phase II metabolism [11]: undergoes glucuronidation
SMILES: N#Cc1cc2cc(CN3CCC(Nc4ncnc5sc(CC(F)(F)F)cc45)CC3)c(O)cc2n1Cc1cn[nH]c1 [Compound 27, 1-((1H-Pyrazol-4-yl)methyl)-6-hydroxy-5-((4-((6-(2,2,2-trifluoroethyl)thieno[2,3-d]pyrimidin-4-yl)amino)piperidin-1-yl)methyl)-1H-indole-2-carbonitrile]
SI, selectivity index [2]: > 100
effect on growth of control cell line HM-2 [7]: no effect
effect on growth of control cell line HL-60 [8]: no effect
expression level of Itgam (differentiation marker) [9]: marked increase
reduction in the MV4;11 tumor volume [10]: about 80%
reduction of the body weight [10]: less than 10%

Clobs ([3]; iv, 15 mg/kg): 15.0 mL/min/kg
SMILES: COc1cc2c(cc(C#N)n2Cc2cn[nH]c2)c(C)c1CN1CCC(Nc2ncnc3sc(CC(F)(F)F)cc23)CC1 [Compound 31, 1-((1H-Pyrazol-4-yl)methyl)-6-methoxy-4-methyl-5-((4-((6-(2,2,2-trifluoroethyl)thieno[2,3-d]pyrimidin-4-yl)amino)-piperidin-1-yl)methyl)-1H-indole-2-carbonitrile]
GI50 [2]: < 200 nM
